Test system: MS2 coat protein
Test: apparent Kd, MS2 coat protein; higher = weaker binding; RNA-MaP array; FMN 200 µM where present
Outline: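 Binding was read on Illumina sequencing-chip clusters where stalled E. coli RNA polymerase had transcribed each design. A titration of SNAP-549-labelled MS2 coat protein began at 0.7 or 1.5 nM and doubled to 3 µM, once without ligand and once with constant ligand, in 100 mM Tris-HCl pH 7.5, 80 mM KCl, 4 mM MgCl2, BSA, DTT, yeast tRNA and Tween-20. The apparent Kd is the median of filtered per-cluster binding-curve fits, based on green signal normalised to red-channel RNA signal and control-cluster median Fmax.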

[1] = designed as: OFF switch for flavin mononucleotide, no ligand
[2] = ligand present: flavin mononucleotide, designed as: OFF switch for flavin mononucleotide
[3] = designed as: ON switch for flavin mononucleotide, no ligand
[4] = ligand present: flavin mononucleotide, designed as: ON switch for flavin mononucleotide

GACACCGUGUAGAAGGACCAGUGCGCUACUAUGGUAGGAUAUACAUGAGGAUCACCCAUGUGACGGCUUUCGGUGGGAGCAGUG
apparent Kd [1]: 10.9 nM
apparent Kd [2]: 19.8 nM

UGUCGGAGCAGAGGAUAUUACAUGAGGAUCACCCAUGUAUGAACCAGUAGCUGGAAACAGCAAUGUAAGAAGGCUGCUCCGACA
apparent Kd [1]: 10.9 nM
apparent Kd [2]: 91.3 nM

CCAGGCUGUGUGAGGAUAUGCUGGUCCUUGGAUCAGCAGAAGGCACAUGAGGAUCACCCAUGUGAAAAGCUUGG
apparent Kd [1]: 17.4 nM
apparent Kd [2]: 57.6 nM

GCAUUGAGUGUGAGGAUAUGCUGGUCCUUGGAUCAGCAGAAGGCACAUGAGGAUCACCCAUGUGAAUACAAUGC
apparent Kd [1]: 20.9 nM
apparent Kd [2]: 116 nM

AAGGCCUAUUCCAGGACUAUCGUACUAGAAGGGUGACCUGACAUGAGGAUCACCCAUGUACGGGCACAGGAUAUAGAUGAAAGG
apparent Kd [3]: 50.1 nM
apparent Kd [4]: 11.3 nM

GACUUGUUAGGAUAUCUUACAUUUGCAUCAUAGUAACCUUUGGAGAAGGGACAUGAGGAUCACCCAUGUUUGGU
apparent Kd [1]: 62.3 nM
apparent Kd [2]: 53.5 nM

CUCAAACAUGAGGAUCACCCAUGUCAGGAUAUGAUACUAUGUACUUCGGUACAUAGUAUCAGAAGGGAUAUGAA
apparent Kd [1]: 87.6 nM
apparent Kd [2]: 111 nM

GCCUUAUCCGUCAGGAUAUACAGCCGUUAGUUGUUGUAGAAGGGACAUGAGGAUCACCCAUGUACGUACCAUUG
apparent Kd [1]: 18.7 nM
apparent Kd [2]: 30.7 nM

CCAUGGCAUGUAGGAUAUGUCUGACAAAGUCAGACAGAAGGACAUGAGGAUCACCCAUGUAAACCGAAAGGAACAUAGCCAUGG
apparent Kd [1]: 6.54 nM
apparent Kd [2]: 7.3 nM

AAAUUGACGGGACAUGAGGAUCACCCAUGUGCUAGCCGGACCAGAAGGGCAGCCGGCACGUGGUUGCAGGAUAUGGCCGUCGCA
apparent Kd [3]: 154 nM
apparent Kd [4]: 151 nM

AUAUAACAUGAGGAUCACCCAUGUCAACAAAGUCGAGGAUAUGGGCAAAUAAAAUAAGAACCAGAAGGCGAAUAAU
apparent Kd [3]: 291 nM
apparent Kd [4]: 51.9 nM

CCGUAGAGAGGAUAUACAUGAGGAUCACCCAUGUGACAUCGAACGAUGUCGCCUAGUCGUAGAAGGUUCAAACG
apparent Kd [1]: 25.4 nM
apparent Kd [2]: 24.8 nM

GAACAGGGAGGAUAUACAGAUCCUCGUGCCUGCGGACCAAGACAUGAGGAUCACCCAUGUAGAAGGCCCGAAAA
apparent Kd [1]: 15.3 nM
apparent Kd [2]: 10.5 nM

AGAAACUACGAGAAGGACAAAAAAGGUGCCGCAAACAUGAGGAUCACCCAUGUAGGAUAUCGUAGUUUCAGGAUCGUGAGAUCA
apparent Kd [1]: 16.5 nM
apparent Kd [2]: 98.3 nM

ACGCCCUGAGGAUAUCUUAUGCCGCACAUGAGGAUCACCCAUGUUCUCCUCCGGGCUCCGAGAGAAGGCAGGCCCA
apparent Kd [1]: 8.82 nM
apparent Kd [2]: 10.2 nM

CACGGUGAUGUAGGAUAUACGCUGGAAUACAGCGUAGAAGGACAUGAGGAUCACCCAUGUAGAGUGUCUCCAAAUAACACCGUG
apparent Kd [1]: 43 nM
apparent Kd [2]: 293 nM

GUACCUUAUGAGAAGGCGGUCAUGAAACAUGAUCGAGGAUAUCAUGUAAACAUGAGGAUCACCCAUGUAUGGGUAUUAUGGUAG
apparent Kd [3]: 70.2 nM
apparent Kd [4]: 13.8 nM

UGGUACUAGGGAGGAUAUGGGAAGAUACAUGAGGAUCACCCAUGUUUAAGCAUGCCGAGAGGCAACUAGAAGGCCCUAGUACCU
apparent Kd [3]: 357 nM
apparent Kd [4]: 18 nM

ACAUUUAAUACAGGAUAUGUAUGUAUACAAUAGAUUGGUUUUAUCACAUCAACAGAAGGGUAGAACAUGAGGAUCACCCAUGUA
apparent Kd [3]: 114 nM
apparent Kd [4]: 79.8 nM

CGAUGUUAUGUCAGGAUAUGCAUUGCGAAAGCGAUGCAGAAGGGACAUGAGGAUCACCCAUGUCCUAACCAUCG
apparent Kd [1]: 12.3 nM
apparent Kd [2]: 18.8 nM
